Results reported in ChEMBL document CHEMBL1157858, “Synthesis and antituberculosis activity of some N-pyridyl-N'-thiazolylhydrazine derivatives” (Eur J Med Chem, 2010).
≈ marks a conversion by molar mass, not a printed value.

Assays:
[1] = system: Mycobacterium tuberculosis; test: Antitubercular activity against Mycobacterium tuberculosis H37Rv by Alamar blue assay; format: functional, organism-based
In short: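 M. tuberculosis H37Rv (ATCC 27294) grown in BACTEC 12B medium and tested by Microplate Alamar Blue Assay. Ten 2-fold dilutions, typically from 100 to 0.19. IC90 is the concentration giving a 90% drop in fluorescence relative to controls.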

[2] = Cytotoxicity against african green monkey Vero cells after 72 hrs by cell titer-glo assay; format: cell-based; settings: chlorocebus sabaeus
In short: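 Vero cells, run alongside the TB dose-response assay; compound exposure 72 h, then viability read by ATP-based luminescence (CellTiter-Glo). CC50 taken from the dose–response curve by curve fitting.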

[3] = Selectivity index, ratio of CC50 for african green monkey Vero cells to IC90 for Mycobacterium tuberculosis H37Rv; format: toxicity, cell-based; settings: read-out: Selectivity Index
In short: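 Vero cells run in parallel with the TB dose-response assay. Viability is read after 72 h exposure by CellTiter-Glo luminescence, which quantifies cellular ATP. CC50 is fitted from the dose-response curve. IC90 for H37Rv comes from the MABA fluorescence readout, as a 90% reduction relative to controls.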

Compound | IC50 [1] | IC90 [1] | CC50 at 72 h [2] | selectivity ratio [3]
COc1ccc(O)c(-c2csc(N/N=C(\C)c3ccncc3)n2)c1 | > 100 mg/L | > 100 mg/L |  | 
C/C(=N\Nc1nc(-c2cccs2)cs1)c1ccccn1 | 48.4 mg/L (≈ 161 µM) | 55.2 mg/L (≈ 184 µM) |  | 
C/C(=N\Nc1nc(-c2cccs2)cs1)c1cccnc1 | 92.2 mg/L (≈ 307 µM) | > 100 mg/L |  | 
C/C(=N\Nc1nc(-c2cccs2)cs1)c1ccncc1 | > 100 mg/L | > 100 mg/L |  | 
COc1ccc(O)c(-c2csc(N/N=C(\C)c3ccccn3)n2)c1 | 6.22 mg/L (≈ 18.3 µM) | 6.78 mg/L (≈ 19.9 µM) | > 40 mg/L | > 5.89
COc1ccc(O)c(-c2csc(N/N=C(\C)c3cccnc3)n2)c1 | > 100 mg/L | > 100 mg/L |  | 
